Measured values as given in ChEMBL document CHEMBL1138718, “CVT-4325: a potent fatty acid oxidation inhibitor with favorable oral bioavailability” (Bioorg Med Chem Lett, 2004).

Columns and labels:
[1] = Metabolic stability as percent of drug remaining after incubation with human liver S9 for 30 min was determined; format: ADME, subcellular, Liver S9 fraction; settings: for remaining at 0.5 h: liver S9, read-out: Activity
Summary of the method: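 Incubation with human liver S9 (2 mg/mL) plus NADPH for 30 min, read as percent parent remaining. A standard was run in every assay, and data were accepted only if the standard fell within ±5% of its historical mean.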

[2] = Area under curve for the compound was determined in rats after 2 mg/kg oral dose; format: ADME, organism-based; design: dose 2 mg/kg, route oral; settings: rat, in vivo
[3] = Plasma clearance in rats after 1 mg/kg intravenous dose; settings: rat; for clearance: plasma
[4] = Oral bioavailability in rat (dose 2 mg/kg); format: ADME, organism-based; settings: in vivo
[5] = Half life in rats after 1 mg/kg intravenous dose; settings: rat, in vivo
[6] = Area under curve for the compound was determined in dog after 4 mg/kg oral dose; format: ADME, organism-based, Canis lupus familiaris; design: dose 4 mg/kg, route oral; settings: in vivo
[7] = Plasma clearance in dog after 1 mg/kg intravenous dose; settings: in vivo
[8] = Half life in dog after 1 mg/kg intravenous dose; settings: in vivo
[9] = Bioavailability in dog after 4 mg/kg oral dose; format: ADME, organism-based, Canis lupus familiaris; settings: in vivo
[10] = Plasma clearance in dog after 1 mg/kg intravenous dose; settings: in vivo; remark: listed apart in the source
[11] = Bioavailability in dog after 5 mg/kg oral dose; format: ADME, organism-based, Canis lupus familiaris; settings: in vivo
[12] = Area under curve for the compound was determined in dog after 5 mg/kg oral dose; format: ADME, organism-based, Canis lupus familiaris; design: dose 5 mg/kg, route oral; settings: in vivo
[13] = Half life in dog after 1 mg/kg intravenous dose; settings: in vivo; remark: listed apart in the source

SMILES	remaining at 0.5 h [1]	other results
Cc1nc2cc(OC[C@H](O)CN3CCN(Cc4nc(-c5ccc(C(C)(C)C)cc5)no4)CC3)ccc2s1	39%	
Cc1nc2cc(OC[C@H](O)CN3CCN(Cc4nc(-c5ccc(C(C)C)cc5)no4)CC3)ccc2s1	21%	
Cc1nc2cc(OC[C@H](O)CN3CCN(Cc4nc(-c5ccc(Cl)cc5)no4)CC3)ccc2s1	66%	
Cc1nc2cc(OC[C@H](O)CN3CCN(Cc4noc(-c5cccc(Cl)c5)n4)CC3)ccc2s1	38%	
Cc1nc2cc(OC[C@H](O)CN3CCN(Cc4noc(-c5ccc(Cl)cc5Cl)n4)CC3)ccc2s1	33%	
Cc1nc2cc(OC[C@H](O)CN3CCN(Cc4nc(-c5ccc(Cl)cc5Cl)no4)CC3)ccc2s1	29%	
Cc1nc2cc(OC[C@H](O)CN3CCN(Cc4noc(-c5ccc(Cl)cc5Cl)n4)C[C@@H]3C)ccc2s1 (stereo in doubt; 32)		Activity ([1]; s9, 0.5 h, 0.5 h): 30%
Cc1nc2cc(OC[C@H](O)CN3CCN(Cc4noc(-c5ccc(Cl)cc5Cl)n4)C[C@@H]3C)ccc2s1 (stereo in doubt; 31)	17%	
Cc1nc2cc(OC[C@H](O)CN3CCN(CC(=O)Nc4c(C)cccc4C)CC3)ccc2s1		AUC [2]: 30.5 ng·h/mL; Plasma clearance ([3]; in vivo): 54.5 mL/min/kg; F [4]: 19%; half-life [5]: 84 min
Cc1nc2cc(OC[C@H](O)CN3CCN(Cc4nc(-c5ccc(Cl)c(Cl)c5)no4)CC3)ccc2s1	36%	
Cc1nc2cc(OC[C@H](O)CN3CCN(Cc4noc(-c5ccc(Cl)c(Cl)c5)n4)CC3)ccc2s1	30%	
Cc1nc2cc(OC[C@H](O)CN3CCN(Cc4nnc(-c5ccc(Cl)cc5)o4)CC3)ccc2s1	34%	
Cc1nc2cc(OC[C@H](O)CN3CCN(Cc4nnc(-c5ccc(C(C)(C)C)cc5)o4)CC3)ccc2s1	25%	

More lines, main results first:

remaining at 0.5 h [1]	SMILES	other results
49%	Cc1nc2cc(OC[C@H](O)CN3CCN(Cc4nnc(-c5ccc(C(F)(F)F)cc5)o4)CC3)ccc2s1	
39%	COc1ccc(-c2nc(CN3CCN(C[C@@H](O)COc4ccc5sc(C)nc5c4)CC3)no2)cc1	
50%	Cc1nc2cc(OC[C@H](O)CN3CCN(Cc4noc(-c5ccc(F)cc5)n4)CC3)ccc2s1	
48%	Cc1nc2cc(OC[C@H](O)CN3CCN(Cc4noc(-c5ccc(Cl)cc5)n4)CC3)ccc2s1	
18%	Cc1nc2cc(OC[C@H](O)CN3CCN(Cc4noc(-c5ccc(C(C)(C)C)cc5)n4)CC3)ccc2s1	
43%	Cc1nc2cc(OC[C@H](O)CN3CCN(Cc4coc(-c5ccc(C(F)(F)F)cc5)n4)CC3)ccc2s1	
31%	Cc1cccc(-c2nc(CN3CCN(C[C@@H](O)COc4ccc5sc(C)nc5c4)CC3)no2)c1	
31%	Cc1nc2cc(OC[C@H](O)CN3CCN(Cc4noc(-c5ccc(C(C)C)cc5)n4)CC3)ccc2s1	
72%	Cc1nc2cc(OC[C@H](O)CN3CCN(Cc4nc(-c5ccc(C(F)(F)F)cc5)no4)CC3)ccc2s1	
56%	Cc1nc2cc(OC[C@H](O)CN3CCN(Cc4noc(-c5ccc(C#N)cc5)n4)CC3)ccc2s1	
40%	Cc1nc2cc(OC[C@H](O)CN3CCN(Cc4csc(-c5ccc(C(F)(F)F)cc5)n4)CC3)ccc2s1	
42%	Cc1nc2cc(OC[C@H](O)CN3CCN(Cc4noc(-c5cccc(F)c5)n4)CC3)ccc2s1	
74%	Cc1nc2cc(OC[C@H](O)CN3CCN(Cc4noc(-c5ccc(C(F)(F)F)cc5)n4)CC3)ccc2s1	AUC [6]: 1776 ng·h/mL; Plasma clearance [7]: 12.2 mL/min/kg; AUC ([2]; read-out: AUC): 282 ng·h/mL; clearance [3]: 22.5 mL/min/kg; half-life [8]: 816 min; bioavailability [4]: 38%; half-life [5]: 192 min; Bioavailabiility [9]: 93%
40%	Cc1nc2cc(OC[C@H](O)CN3CCN(Cc4nc(-c5ccc(C(F)(F)F)cc5)sc4C)CC3)ccc2s1	
43%	Cc1nc2cc(OC[C@H](O)CN3CCN(Cc4noc(-c5ccc(C(F)(F)F)cc5)n4)C[C@@H]3C)ccc2s1	Plasma clearance [10]: 4.6 mL/min/kg; Bioavailabiility [11]: 30%; AUC ([2]; read-out: AUC): 253 ng·h/mL; clearance [3]: 19.7 mL/min/kg; AUC [12]: 1093 ng·h/mL; bioavailability [4]: 29%; half-life [13]: 2.71 days; half-life [5]: 240 min
